Data: ChEMBL document CHEMBL1153429, “Structure-based virtual screening of Src kinase inhibitors” (Bioorg Med Chem, 2009)
Calls of active or inactive are those of the source. No cut-off for these calls is given here.

What was measured:
[1] = target: T1, Proto-oncogene tyrosine-protein kinase Src (Homo sapiens, UniProt P12931); experiment: Inhibition of Src kinase at 10 uM
Outline: (§1)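 Kinase reaction with ATP and specific substrate, incubated 1 h at room temperature with test compound (1% DMSO final). Protease solution then added, followed by stabilizer. Read-out by […] at 485/530 nm.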

[2] = target: T1, Proto-oncogene tyrosine-protein kinase Src
[3] = target: Ribosomal protein S6 kinase alpha-1 (Homo sapiens) (UniProt Q15418); experiment: Inhibition of p90RSK phosphorylation in human A431 cells at 0.1 uM after 6 hrs by Western blot analysis; assay type: cell-based; conditions: A-431
Sequence of Ribosomal protein S6 kinase alpha-1 (Homo sapiens) (Q15418 whole entry): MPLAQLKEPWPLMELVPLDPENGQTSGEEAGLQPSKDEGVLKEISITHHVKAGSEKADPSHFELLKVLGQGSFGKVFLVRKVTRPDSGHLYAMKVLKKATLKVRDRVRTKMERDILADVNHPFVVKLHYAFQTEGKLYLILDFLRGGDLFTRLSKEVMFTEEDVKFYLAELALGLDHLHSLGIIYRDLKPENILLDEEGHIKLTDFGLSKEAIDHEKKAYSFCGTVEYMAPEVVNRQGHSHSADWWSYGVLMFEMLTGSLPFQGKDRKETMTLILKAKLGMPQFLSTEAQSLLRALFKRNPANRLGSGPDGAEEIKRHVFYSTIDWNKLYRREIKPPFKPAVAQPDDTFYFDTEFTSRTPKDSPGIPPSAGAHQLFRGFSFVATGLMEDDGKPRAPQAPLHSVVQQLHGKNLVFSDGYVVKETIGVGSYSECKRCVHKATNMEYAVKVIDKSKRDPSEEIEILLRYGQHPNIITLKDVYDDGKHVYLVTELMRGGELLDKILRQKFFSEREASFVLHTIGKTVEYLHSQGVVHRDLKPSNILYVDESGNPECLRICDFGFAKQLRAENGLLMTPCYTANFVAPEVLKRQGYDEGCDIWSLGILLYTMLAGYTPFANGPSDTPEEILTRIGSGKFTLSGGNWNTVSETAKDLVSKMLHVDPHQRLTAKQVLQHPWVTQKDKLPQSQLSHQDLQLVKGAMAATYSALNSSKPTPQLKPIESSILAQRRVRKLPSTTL
Outline: (§2)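 PC3 or A431 cells grown 48 h in 6 cm dishes, then exposed to 0.1 µM compound for varying times. Lysed on ice in Tris pH 7.5/NaCl/EDTA/Triton X-100/DTT/PMSF/glycerol with protease inhibitors, then spun. Protein measured by dye-binding assay. Run on 10% SDS-PAGE, blotted to PVDF, blocked 1 h in 5% milk, and probed for phospho and total ERK and p90RSK.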

A-431 [4] = experiment: Antiproliferative activity against human A431 cells after 72 hrs by SRB assay; assay type: functional, cell-based
Outline: (§3)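 Cells seeded at 10,000–15,000 per well and held at 37 °C, 5% CO2. After 24 h compound added across a concentration range for 72 h. Cells then fixed with cold 10% TCA and stained with sulforhodamine B (0.4% in 1% acetic acid). Dye solubilized in 10 mM Tris base and absorbance read. GI50 from [(Ti−Tz)/(C−Tz)]×100 = 50. PC3 and SK-BR3 grown in RPMI 1640 with 10% FBS; A431 and MCF-7 in DMEM with 10% FBS.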

[5] = target: Epidermal growth factor receptor (Homo sapiens, UniProt P00533)
Sequence of Epidermal growth factor receptor (P00533 whole entry): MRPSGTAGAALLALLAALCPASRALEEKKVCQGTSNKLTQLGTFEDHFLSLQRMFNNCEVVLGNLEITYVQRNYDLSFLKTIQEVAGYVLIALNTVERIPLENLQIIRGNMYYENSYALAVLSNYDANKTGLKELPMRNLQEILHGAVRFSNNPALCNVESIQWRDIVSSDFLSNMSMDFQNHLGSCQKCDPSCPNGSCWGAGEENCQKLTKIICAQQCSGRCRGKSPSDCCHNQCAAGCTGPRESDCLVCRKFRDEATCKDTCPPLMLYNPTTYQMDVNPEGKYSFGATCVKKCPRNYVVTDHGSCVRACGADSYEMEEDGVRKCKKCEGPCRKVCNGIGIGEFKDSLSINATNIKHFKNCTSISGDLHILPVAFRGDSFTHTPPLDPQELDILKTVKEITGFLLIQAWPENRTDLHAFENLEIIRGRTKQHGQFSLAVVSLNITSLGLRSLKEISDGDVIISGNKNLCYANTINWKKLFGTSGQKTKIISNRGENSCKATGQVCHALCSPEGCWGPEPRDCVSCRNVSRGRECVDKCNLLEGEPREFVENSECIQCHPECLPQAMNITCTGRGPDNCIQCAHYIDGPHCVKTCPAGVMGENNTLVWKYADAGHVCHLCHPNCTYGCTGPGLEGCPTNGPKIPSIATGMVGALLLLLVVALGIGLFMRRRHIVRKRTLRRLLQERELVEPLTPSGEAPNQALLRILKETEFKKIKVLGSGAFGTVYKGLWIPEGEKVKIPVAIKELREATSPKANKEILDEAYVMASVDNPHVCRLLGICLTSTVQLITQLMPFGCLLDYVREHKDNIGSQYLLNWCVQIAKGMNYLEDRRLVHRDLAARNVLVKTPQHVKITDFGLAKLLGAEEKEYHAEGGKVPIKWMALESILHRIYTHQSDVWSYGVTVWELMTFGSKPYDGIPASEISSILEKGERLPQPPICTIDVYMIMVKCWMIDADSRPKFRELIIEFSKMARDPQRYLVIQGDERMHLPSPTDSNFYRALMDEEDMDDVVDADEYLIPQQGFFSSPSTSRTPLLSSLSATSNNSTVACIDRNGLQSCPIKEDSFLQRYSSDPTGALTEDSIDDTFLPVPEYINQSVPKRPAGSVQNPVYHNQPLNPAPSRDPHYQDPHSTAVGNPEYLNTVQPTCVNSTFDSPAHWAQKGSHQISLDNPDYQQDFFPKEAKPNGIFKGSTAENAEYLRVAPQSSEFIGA

PC-3 [6] = experiment: Inhibition of ERK phosphorylation in human PC3 cells at 0.1 uM after 6 hrs by Western blot analysis; assay type: cell-based; outline: as §2
A-431 [7] = experiment: Inhibition of ERK phosphorylation in human A431 cells at 0.1 uM by Western blot analysis; assay type: cell-based; conditions: TDE = time-dependent effect; outline: as §2
PC-3 [8] = experiment: Inhibition of ERK phosphorylation in human PC3 cells at 0.1 uM by Western blot analysis; assay type: cell-based; conditions: TDE = time-dependent effect; outline: as §2
[9] = target: Ribosomal protein S6 kinase alpha-1 (Homo sapiens) (UniProt Q15418); experiment: Inhibition of p90RSK phosphorylation in human A431 cells at 0.1 uM by Western blot analysis; assay type: cell-based; conditions: A-431, TDE = time-dependent effect; outline: as §2
PC-3 [10] = experiment: Antiproliferative activity against human PC3 cells after 72 hrs by SRB assay; assay type: functional, cell-based; outline: as §3
A-431 [11] = experiment: Inhibition of EGF-stimulated tyrosine phosphorylation in human A431 cells
[12] = target: Vascular endothelial growth factor receptor 2 (Homo sapiens) (UniProt P35968); experiment: Inhibition of VEGFR2 at 10 uM; outline: as §1
Sequence of Vascular endothelial growth factor receptor 2 (Homo sapiens) (P35968 whole entry): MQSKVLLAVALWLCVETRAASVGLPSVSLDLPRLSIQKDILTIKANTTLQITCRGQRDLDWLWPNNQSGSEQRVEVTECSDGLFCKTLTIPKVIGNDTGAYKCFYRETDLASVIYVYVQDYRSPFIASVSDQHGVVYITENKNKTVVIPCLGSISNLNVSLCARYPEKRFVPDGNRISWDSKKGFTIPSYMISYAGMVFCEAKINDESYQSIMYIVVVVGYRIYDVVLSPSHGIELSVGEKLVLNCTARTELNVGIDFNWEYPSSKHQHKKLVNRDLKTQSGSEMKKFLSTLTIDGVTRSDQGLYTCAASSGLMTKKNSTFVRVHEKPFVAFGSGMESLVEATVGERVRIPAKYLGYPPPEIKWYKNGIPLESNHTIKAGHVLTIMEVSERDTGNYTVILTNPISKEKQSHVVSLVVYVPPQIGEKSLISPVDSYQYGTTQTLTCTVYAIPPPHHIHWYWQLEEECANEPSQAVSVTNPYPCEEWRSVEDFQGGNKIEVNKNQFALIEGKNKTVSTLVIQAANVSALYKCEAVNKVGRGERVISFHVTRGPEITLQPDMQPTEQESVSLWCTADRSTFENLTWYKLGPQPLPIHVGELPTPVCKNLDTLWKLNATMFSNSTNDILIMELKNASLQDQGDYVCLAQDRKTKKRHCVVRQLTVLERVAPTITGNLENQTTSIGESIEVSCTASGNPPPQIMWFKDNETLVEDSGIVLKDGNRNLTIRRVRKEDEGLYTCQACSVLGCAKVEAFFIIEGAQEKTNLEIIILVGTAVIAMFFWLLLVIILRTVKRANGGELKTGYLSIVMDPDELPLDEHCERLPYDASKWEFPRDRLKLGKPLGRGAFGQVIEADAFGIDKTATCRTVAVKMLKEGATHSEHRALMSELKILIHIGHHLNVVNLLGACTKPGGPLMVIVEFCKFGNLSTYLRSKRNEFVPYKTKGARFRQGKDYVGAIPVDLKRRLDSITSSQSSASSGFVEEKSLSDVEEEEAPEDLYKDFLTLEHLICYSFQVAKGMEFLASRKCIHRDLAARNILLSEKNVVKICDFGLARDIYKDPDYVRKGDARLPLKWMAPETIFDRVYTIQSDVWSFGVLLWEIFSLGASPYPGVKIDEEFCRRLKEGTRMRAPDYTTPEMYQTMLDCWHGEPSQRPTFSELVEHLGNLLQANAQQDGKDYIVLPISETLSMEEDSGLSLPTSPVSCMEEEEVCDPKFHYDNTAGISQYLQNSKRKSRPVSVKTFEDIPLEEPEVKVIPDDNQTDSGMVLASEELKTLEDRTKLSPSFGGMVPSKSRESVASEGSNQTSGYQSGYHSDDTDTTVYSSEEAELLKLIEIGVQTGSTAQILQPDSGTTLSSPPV

[13] = Oral bioavailability in Sprague-Dawley rat at 10 mg/kg, po; assay type: ADME, organism-based; conditions: in vivo
Outline: (§4)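 Single dose in Sprague–Dawley rats, iv or po. Rats fasted overnight before oral dosing and fed about 2 h after it; no fasting for iv. Approx. 0.3 mL blood drawn from the tail vein into heparin tubes at various times, then centrifuged to plasma and held at −80 °C. Compound measured by LCMS. t1/2 = 0.693/Ke; AUC by linear trapezoidal rule to 5 h plus extrapolation.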

Rattus norvegicus = experiment: Cmax in Sprague-Dawley rat plasma at 10 mg/kg, iv and po; assay type: ADME, organism-based; parameters: dose 10 mg/kg, route oral; conditions: in vivo
[14] = Half life in Sprague-Dawley rat at 5 mg/kg, iv; assay type: ADME, organism-based; parameters: dose 5 mg/kg, route intravenous; conditions: in vivo; outline: as §4
[15] = Cmax in Sprague-Dawley rat at 10 mg/kg, po; assay type: ADME, organism-based; parameters: dose 10 mg/kg, route oral; conditions: in vivo; outline: as §4
[16] = AUC in Sprague-Dawley rat at 10 mg/kg, po; assay type: ADME, organism-based; parameters: dose 10 mg/kg, route oral; conditions: plasma; outline: as §4
A-431 [17] = experiment: Inhibition of ERK phosphorylation in human A431 cells at 0.1 uM after 6 hrs by Western blot analysis; assay type: cell-based; outline: as §2
[18] = Cmax in Sprague-Dawley rat at 5 mg/kg, iv; assay type: ADME, organism-based; parameters: dose 5 mg/kg, route intravenous; conditions: in vivo; outline: as §4
[19] = Tmax in Sprague-Dawley rat plasma at 10 mg/kg, iv and po; assay type: ADME, organism-based; parameters: dose 10 mg/kg, route oral
[20] = Tmax in Sprague-Dawley rat at 5 mg/kg, iv; assay type: ADME, organism-based; parameters: dose 5 mg/kg, route intravenous; conditions: in vivo; outline: as §4
SK-BR-3 = experiment: Antiproliferative activity against human SKBR3 cells expressing HER2 at < 10 uM after 72 hrs by SRB assay; assay type: functional, cell-based; outline: as §3
[21] = target: Ribosomal protein S6 kinase alpha-1 (Homo sapiens) (UniProt Q15418); experiment: Inhibition of p90RSK phosphorylation in human PC3 cells at 0.1 uM by Western blot analysis; assay type: cell-based; conditions: PC-3, TDE = time-dependent effect; outline: as §2
[22] = Tmax in Sprague-Dawley rat at 10 mg/kg, po; assay type: ADME, organism-based; parameters: dose 10 mg/kg, route oral; conditions: in vivo; outline: as §4
[23] = AUC in Sprague-Dawley rat at 5 mg/kg, iv; assay type: ADME, organism-based; parameters: dose 5 mg/kg, route intravenous; conditions: plasma; outline: as §4
[24] = Half life in Sprague-Dawley rat at 10 mg/kg, po; assay type: ADME, organism-based; parameters: dose 10 mg/kg, route oral; conditions: in vivo; outline: as §4
[25] = target: Ribosomal protein S6 kinase alpha-1 (Homo sapiens) (UniProt Q15418); experiment: Inhibition of p90RSK phosphorylation in human PC3 cells at 0.1 uM after 6 hrs by Western blot analysis; assay type: cell-based; conditions: PC-3; outline: as §2
MCF7 = experiment: Antiproliferative activity against human MCF7 cells at < 10 uM after 72 hrs by SRB assay; assay type: functional, cell-based; outline: as §3

T1 sequence (P12931 2-536 limits assumed): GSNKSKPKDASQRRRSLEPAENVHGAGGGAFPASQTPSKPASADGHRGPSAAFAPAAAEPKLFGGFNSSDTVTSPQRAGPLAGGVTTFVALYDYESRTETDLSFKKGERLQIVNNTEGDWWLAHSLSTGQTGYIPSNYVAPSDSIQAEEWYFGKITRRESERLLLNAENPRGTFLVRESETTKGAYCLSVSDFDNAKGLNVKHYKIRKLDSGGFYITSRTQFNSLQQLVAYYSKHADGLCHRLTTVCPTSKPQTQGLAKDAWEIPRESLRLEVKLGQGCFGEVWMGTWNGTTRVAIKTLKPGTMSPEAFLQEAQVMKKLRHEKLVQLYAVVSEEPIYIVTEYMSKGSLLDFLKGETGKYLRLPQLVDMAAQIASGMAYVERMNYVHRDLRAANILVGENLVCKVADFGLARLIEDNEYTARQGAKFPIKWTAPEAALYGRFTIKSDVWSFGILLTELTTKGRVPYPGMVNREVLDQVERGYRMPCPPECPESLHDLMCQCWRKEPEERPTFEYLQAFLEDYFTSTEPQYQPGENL

CCN1CCN(Cc2ccc(-c3cc4c(N[C@@H](C)c5ccccc5)ncnc4[nH]3)cc2)CC1
Activity [1]: Active

CN(C)CCC(=O)Nc1cc2c(Nc3ccc(F)c(Cl)c3)ncnc2cc1OCCCN1CCOCC1
Activity [1]: Active

COCCOc1cc2ncnc(Nc3ccc(F)c(Cl)c3)c2cc1NC(=O)[C@@H]1CCCN1
IC50 [2]: 300 nM
Activity [1]: Active

COCCOc1cc2ncnc(Nc3c(Cl)ccc4c3OCO4)c2cc1NC(=O)[C@@H]1CCCN1
Activity [3]: Active
Activity (A-431 [4]): Dose-dependent effect
IC50 [5]: 7130 nM
Activity (PC-3 [6]): Active
Activity (A-431 [7]): tde
Activity (PC-3 [8]): tde
Activity [9]: tde
Activity (PC-3 [10]): Dose-dependent effect
IC50 (A-431 [11]): 780 nM
Activity [12]: inactive
bioavailability [13]: 20.4%
Cmax (Rattus norvegicus): 400 nM
IC50 [2]: 89 nM
half-life [14]: 6.1 h
Cmax [15]: 120 nM
AUC [16]: 1240 ng·h/mL
Activity (A-431 [17]): Active
Cmax [18]: 2010 nM
Tmax [19]: 1 h
Tmax [20]: 4.8 min
Activity (SK-BR-3): inactive
Activity [21]: tde
Tmax [22]: 4 h
AUC [23]: 2400 ng·h/mL
half-life [24]: 5.4 h
Activity [25]: Active
Activity (MCF7): inactive

C=CC(=O)Nc1cc2c(Nc3cc(OC)c(Cl)cc3OC)ncnc2cc1OCC1CCN(C)CC1
Activity [1]: Active
